Measurements reported in ChEMBL document CHEMBL1155318, “Discovery of novel phenethylpyridone derivatives as potent melanin-concentrating hormone 1 receptor antagonists” (Bioorg Med Chem Lett, 2009).

Tests used:
[1] = target: T1, Melanin-concentrating hormone receptor 1 (Homo sapiens, UniProt Q99705); test: Displacement of [125I]MCH from human recombinant MCH1R expressed on CHOK1 cell membrane; type: cell membranes, CHO-K1
Outline: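 Competition binding with [125I]MCH on membranes of CHO-K1 cells expressing human recombinant MCH-1R. Inhibition of radioligand binding is measured. Values are means of n = 2.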

[2] = Metabolic stability in human liver microsomes after 30 mmins; type: ADME, Microsome; conditions: read-out: Stability
Outline: (§1)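 Hepatic microsomes (human or mouse) are incubated with compound for 30 min. The read-out is % of parent remaining. Values are means of n = 2.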

[3] = Metabolic stability in mouse liver microsomes after 30 mmins; type: ADME, Microsome; conditions: read-out: Stability; outline: as §1
[4] = target: T1, Melanin-concentrating hormone receptor 1; test: Antagonistic activity against MCH1R expressed on CHOK1 cells assessed as intracellular calcium mobilization by FLIPR; type: functional, cell-based, CHO-K1
[5] = target: Voltage-gated inwardly rectifying potassium channel KCNH2 (Homo sapiens, UniProt Q12809); test: Inhibition of human ERG potassium channel 1
[6] = Inhibition of adrenergic alpha1 receptor
Mu-type opioid receptor = Mu-type opioid receptor (Homo sapiens, UniProt P35372); test: Inhibition of mu-type opioid receptor
[7] = target: Kappa-type opioid receptor (Homo sapiens, UniProt P41145); test: Inhibition of kappa-type opioid receptor
[8] = target: Delta-type opioid receptor (Homo sapiens, UniProt P41143); test: Inhibition of delta-type opioid receptor
Histamine H1 receptor = Histamine H1 receptor (Homo sapiens, UniProt P35367); test: Inhibition of histamine H1 receptor
Histamine H2 receptor = Histamine H2 receptor (Homo sapiens, UniProt P25021); test: Inhibition of histamine H2 receptor
Histamine H3 receptor = Histamine H3 receptor (Homo sapiens, UniProt Q9Y5N1); test: Inhibition of histamine H3 receptor
Histamine H4 receptor = Histamine H4 receptor (Homo sapiens, UniProt Q9H3N8); test: Inhibition of histamine H4 receptor
Adenosine receptor A2a = Adenosine receptor A2a (Homo sapiens, UniProt P29274); test: Inhibition of adenosine receptor A2A
[9] = target: T2, Muscarinic acetylcholine receptor M1 (Homo sapiens, UniProt P11229); test: Inhibition of muscarinic M1 receptor
T2 sequence (P11229 whole entry): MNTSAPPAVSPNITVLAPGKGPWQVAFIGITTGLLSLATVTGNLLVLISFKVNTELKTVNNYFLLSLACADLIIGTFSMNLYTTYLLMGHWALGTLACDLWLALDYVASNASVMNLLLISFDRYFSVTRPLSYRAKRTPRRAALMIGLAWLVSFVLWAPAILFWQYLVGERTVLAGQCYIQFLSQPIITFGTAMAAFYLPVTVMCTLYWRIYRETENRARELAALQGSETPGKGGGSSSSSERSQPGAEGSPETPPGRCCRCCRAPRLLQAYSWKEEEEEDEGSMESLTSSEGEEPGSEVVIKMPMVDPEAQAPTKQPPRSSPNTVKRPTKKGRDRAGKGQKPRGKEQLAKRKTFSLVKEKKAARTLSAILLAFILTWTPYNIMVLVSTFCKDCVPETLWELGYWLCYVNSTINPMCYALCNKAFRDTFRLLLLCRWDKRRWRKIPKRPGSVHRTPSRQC

T1 sequence (Q99705 whole entry): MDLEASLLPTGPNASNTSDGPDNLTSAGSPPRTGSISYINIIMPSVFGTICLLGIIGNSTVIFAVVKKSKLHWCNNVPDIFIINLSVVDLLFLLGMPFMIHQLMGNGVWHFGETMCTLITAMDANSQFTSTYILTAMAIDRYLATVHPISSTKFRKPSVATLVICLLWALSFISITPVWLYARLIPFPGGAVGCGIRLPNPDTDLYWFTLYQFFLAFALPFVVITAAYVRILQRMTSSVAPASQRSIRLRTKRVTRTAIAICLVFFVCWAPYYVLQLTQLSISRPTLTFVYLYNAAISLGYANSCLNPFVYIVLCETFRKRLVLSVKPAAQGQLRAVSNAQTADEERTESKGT
Sequence of Histamine H3 receptor (Q9Y5N1 whole entry): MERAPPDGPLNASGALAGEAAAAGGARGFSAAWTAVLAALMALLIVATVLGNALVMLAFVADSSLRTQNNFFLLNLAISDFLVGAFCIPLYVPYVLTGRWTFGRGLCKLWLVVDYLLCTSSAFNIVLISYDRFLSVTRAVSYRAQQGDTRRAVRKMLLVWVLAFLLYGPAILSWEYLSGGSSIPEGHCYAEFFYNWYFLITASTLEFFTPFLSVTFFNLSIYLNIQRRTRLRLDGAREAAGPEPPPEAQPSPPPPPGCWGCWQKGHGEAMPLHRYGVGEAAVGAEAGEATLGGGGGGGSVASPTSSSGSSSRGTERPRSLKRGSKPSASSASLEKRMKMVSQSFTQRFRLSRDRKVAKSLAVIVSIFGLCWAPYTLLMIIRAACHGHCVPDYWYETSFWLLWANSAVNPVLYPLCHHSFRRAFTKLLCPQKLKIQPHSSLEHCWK
Sequence of Adenosine receptor A2a (P29274 whole entry): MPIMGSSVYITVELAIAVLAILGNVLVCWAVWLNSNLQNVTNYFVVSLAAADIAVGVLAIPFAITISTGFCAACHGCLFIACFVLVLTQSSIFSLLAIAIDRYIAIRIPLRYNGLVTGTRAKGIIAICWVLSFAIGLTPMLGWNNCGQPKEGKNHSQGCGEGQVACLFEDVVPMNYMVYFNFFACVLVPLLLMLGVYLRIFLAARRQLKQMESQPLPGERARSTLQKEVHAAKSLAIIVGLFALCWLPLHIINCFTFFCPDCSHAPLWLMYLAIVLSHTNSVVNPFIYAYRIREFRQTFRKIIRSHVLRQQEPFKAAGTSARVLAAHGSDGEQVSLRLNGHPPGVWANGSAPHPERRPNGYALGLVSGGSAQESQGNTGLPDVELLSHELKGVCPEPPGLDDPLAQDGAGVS
Sequence of Kappa-type opioid receptor (P41145 whole entry): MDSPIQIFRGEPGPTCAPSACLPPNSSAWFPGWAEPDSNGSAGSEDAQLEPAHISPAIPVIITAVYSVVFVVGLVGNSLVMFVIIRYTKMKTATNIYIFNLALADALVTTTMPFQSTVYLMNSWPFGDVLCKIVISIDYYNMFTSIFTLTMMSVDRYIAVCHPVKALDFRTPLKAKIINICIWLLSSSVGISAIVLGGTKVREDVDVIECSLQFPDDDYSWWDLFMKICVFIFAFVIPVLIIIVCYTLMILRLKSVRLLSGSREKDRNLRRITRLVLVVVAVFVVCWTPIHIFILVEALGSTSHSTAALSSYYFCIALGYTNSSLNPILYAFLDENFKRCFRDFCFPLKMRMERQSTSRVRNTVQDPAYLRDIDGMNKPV
Sequence of Mu-type opioid receptor (P35372 whole entry): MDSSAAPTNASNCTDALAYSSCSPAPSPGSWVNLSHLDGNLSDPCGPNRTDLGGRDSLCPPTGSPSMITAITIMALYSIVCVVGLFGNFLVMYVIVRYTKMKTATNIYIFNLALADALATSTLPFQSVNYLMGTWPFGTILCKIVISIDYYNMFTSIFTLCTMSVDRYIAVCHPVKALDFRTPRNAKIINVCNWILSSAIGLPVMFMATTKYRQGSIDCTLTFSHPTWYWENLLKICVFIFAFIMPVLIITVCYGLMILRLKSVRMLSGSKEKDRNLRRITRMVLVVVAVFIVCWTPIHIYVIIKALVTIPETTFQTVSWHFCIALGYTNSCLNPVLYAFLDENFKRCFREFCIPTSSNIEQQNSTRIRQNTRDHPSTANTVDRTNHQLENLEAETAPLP
Sequence of Histamine H1 receptor (P35367 whole entry): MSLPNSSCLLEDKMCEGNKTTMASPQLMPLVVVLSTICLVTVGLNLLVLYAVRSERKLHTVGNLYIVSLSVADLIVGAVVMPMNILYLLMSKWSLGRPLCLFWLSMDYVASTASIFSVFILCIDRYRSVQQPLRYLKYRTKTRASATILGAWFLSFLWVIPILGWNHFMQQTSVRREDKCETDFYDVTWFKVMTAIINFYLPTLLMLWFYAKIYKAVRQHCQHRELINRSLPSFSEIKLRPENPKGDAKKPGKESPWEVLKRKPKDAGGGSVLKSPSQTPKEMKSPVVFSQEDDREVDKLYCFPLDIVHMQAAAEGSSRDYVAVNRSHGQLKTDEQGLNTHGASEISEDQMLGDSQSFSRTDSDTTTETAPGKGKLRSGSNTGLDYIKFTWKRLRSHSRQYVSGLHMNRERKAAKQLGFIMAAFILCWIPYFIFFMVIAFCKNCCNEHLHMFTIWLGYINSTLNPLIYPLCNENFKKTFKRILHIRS
Sequence of Histamine H2 receptor (P25021 whole entry): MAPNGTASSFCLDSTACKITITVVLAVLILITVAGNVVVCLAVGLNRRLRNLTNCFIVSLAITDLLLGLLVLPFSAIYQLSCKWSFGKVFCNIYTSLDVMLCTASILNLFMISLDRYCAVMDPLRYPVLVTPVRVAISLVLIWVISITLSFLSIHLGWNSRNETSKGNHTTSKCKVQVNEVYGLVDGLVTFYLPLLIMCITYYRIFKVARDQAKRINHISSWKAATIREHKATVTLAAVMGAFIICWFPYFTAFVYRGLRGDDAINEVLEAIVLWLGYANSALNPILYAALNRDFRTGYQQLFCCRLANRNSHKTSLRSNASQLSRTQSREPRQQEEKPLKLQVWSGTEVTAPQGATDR
Sequence of Delta-type opioid receptor (P41143 whole entry): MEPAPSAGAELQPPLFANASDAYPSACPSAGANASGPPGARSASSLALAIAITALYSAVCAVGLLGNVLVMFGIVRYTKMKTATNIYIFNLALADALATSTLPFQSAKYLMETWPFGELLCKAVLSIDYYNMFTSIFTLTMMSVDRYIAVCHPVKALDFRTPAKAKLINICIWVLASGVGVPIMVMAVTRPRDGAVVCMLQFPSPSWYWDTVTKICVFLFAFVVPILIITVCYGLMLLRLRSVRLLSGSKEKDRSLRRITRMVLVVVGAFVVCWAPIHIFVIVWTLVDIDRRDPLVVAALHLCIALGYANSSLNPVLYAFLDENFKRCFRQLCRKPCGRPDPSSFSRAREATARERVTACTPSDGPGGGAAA
Sequence of Voltage-gated inwardly rectifying potassium channel KCNH2 (Q12809 whole entry): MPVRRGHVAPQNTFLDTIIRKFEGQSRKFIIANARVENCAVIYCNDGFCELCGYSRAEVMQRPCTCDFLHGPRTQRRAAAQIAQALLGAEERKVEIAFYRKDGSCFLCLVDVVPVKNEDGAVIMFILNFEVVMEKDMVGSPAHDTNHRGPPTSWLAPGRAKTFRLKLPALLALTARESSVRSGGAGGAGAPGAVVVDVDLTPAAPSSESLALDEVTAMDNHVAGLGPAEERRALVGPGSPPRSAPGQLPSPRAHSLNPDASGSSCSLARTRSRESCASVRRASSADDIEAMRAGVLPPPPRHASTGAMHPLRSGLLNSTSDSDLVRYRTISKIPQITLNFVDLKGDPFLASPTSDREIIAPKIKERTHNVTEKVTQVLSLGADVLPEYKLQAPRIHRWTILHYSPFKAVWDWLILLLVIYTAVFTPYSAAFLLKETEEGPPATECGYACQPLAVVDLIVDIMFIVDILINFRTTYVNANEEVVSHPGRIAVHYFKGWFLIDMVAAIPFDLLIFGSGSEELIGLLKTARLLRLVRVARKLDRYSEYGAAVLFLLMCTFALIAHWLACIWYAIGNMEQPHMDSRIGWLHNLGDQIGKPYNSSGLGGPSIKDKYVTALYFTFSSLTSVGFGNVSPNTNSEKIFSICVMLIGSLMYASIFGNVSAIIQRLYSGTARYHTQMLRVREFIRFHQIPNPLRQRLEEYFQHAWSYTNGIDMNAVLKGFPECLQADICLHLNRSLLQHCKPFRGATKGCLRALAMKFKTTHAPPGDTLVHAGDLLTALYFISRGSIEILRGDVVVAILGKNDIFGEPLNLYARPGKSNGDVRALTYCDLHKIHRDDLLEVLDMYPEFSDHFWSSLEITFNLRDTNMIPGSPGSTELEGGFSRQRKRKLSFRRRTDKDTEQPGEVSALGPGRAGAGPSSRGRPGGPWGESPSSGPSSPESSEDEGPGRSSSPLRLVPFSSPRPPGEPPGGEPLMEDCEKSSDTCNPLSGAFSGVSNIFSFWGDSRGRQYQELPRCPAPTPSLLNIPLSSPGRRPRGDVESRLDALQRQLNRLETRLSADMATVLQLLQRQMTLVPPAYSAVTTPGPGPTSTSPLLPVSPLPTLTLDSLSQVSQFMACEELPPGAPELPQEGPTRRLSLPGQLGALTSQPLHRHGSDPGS

| Compound | IC50 [1] [nM] | remaining at 30 min [2] [%] | remaining at 30 min [3] [%] | other results |
| --- | --- | --- | --- | --- |
| CCCNCc1ccc(CCn2ccc(OCc3ccc(F)cc3)cc2=O)nc1 | 7 | 91 | 93 | IC50 [4]: 27 nM; IC50 [5]: 5100 nM; IC50 [6]: > 5000 nM; IC50 (Mu-type opioid receptor): > 5000 nM; IC50 [7]: > 5000 nM; IC50 [8]: > 5000 nM; IC50 (Histamine H1 receptor): > 5000 nM; IC50 (Histamine H2 receptor): > 5000 nM; IC50 (Histamine H3 receptor): > 5000 nM; IC50 (Histamine H4 receptor): > 5000 nM; IC50 (Adenosine receptor A2a): > 5000 nM; IC50 [9]: > 5000 nM |
| CCCNCc1ccc(CCn2ccc(OCc3ccc(F)cc3)cc2=O)cn1 | 11 | 87 | 76 |  |
| CCCN(CCC)Cc1ccc(CCn2ccc(OCc3ccc(F)cc3)cc2=O)cc1 | 3.3 | 1 | 1 |  |
| CCCNCc1ccc(COn2ccc(OCc3ccc(F)cc3)cc2=O)cc1 | 34 | 72 | 74 |  |
| CCCN(Cc1ccc(CCn2ccc(OCc3ccc(F)cc3)cc2=O)cc1)C(C)C | 5.2 | 4 | 1 |  |
| CCN(CC)Cc1ccc(CCn2ccc(OCc3ccc(F)cc3)cc2=O)cc1 |  | 54 | 26 |  |
| CCCN(Cc1ccc(CCn2ccc(OCc3ccc(F)cc3)cc2=O)cc1)C1CCCC1 | 3.5 | 1 | 1 |  |
| CCCNCc1ccc(CCn2ccc(OCc3ccc(F)cc3)cc2=O)cc1 |  | 85 | 62 | IC50 [4]: 20 nM; IC50 [6]: > 5000 nM; IC50 (Mu-type opioid receptor): > 5000 nM; IC50 [7]: > 5000 nM; IC50 [8]: > 5000 nM; IC50 (Histamine H1 receptor): > 5000 nM; IC50 (Histamine H2 receptor): > 5000 nM; IC50 (Histamine H3 receptor): > 5000 nM; IC50 (Histamine H4 receptor): > 5000 nM; IC50 (Adenosine receptor A2a): > 5000 nM; IC50 [9]: > 5000 nM |
| CCCN(CC)Cc1ccc(CCn2ccc(OCc3ccc(F)cc3)cc2=O)cc1 | 4.4 | 26 | 6 |  |
| CCCN(C)Cc1ccc(CCn2ccc(OCc3ccc(F)cc3)cc2=O)cc1 | 3.5 | 58 | 22 |  |
| CCCN(CCF)Cc1ccc(CCn2ccc(OCc3ccc(F)cc3)cc2=O)cc1 | 11 | 0 | 0 |  |
| CCCN(CCOC)Cc1ccc(CCn2ccc(OCc3ccc(F)cc3)cc2=O)cc1 | 5.4 | 0 | 0 |  |
| CCCN(Cc1ccc(CCn2ccc(OCc3ccc(F)cc3)cc2=O)cc1)CC(C)C | 4.9 | 0 | 0 |  |

More lines, main results first:

| IC50 [1] [nM] | remaining at 30 min [2] [%] | remaining at 30 min [3] [%] | Compound | other results |
| --- | --- | --- | --- | --- |
| > 1000 |  |  | O=c1cc(OCc2ccc(F)cc2)ccn1-c1ccc(CN2CCCC2)cc1 |  |
| 5 | 60 | 39 | O=c1cc(OCc2ccc(F)cc2)ccn1CCc1ccc(CN2CCCC2)cc1 |  |
| > 1000 |  |  | O=c1cc(OCc2ccc(F)cc2)ccn1CCc1ccc(N2CCCC2)cc1 |  |
| > 1000 |  |  | O=c1cc(OCc2ccc(F)cc2)ccn1-c1cccc(OCCN2CCCC2)c1 |  |
| 30 |  |  | O=c1cc(OCc2ccc(F)cc2)ccn1Cc1cccc(OCCCN2CCCC2)c1 |  |
| 29 |  |  | O=c1cc(OCc2ccc(F)cc2)ccn1Cc1cccc(OCCN2CCCC2)c1 |  |
| 5.6 |  |  | O=c1cc(OCc2ccc(F)cc2)ccn1-c1ccc(OCCN2CCCC2)cc1 |  |
